What follows are compounds tested on Clostridium perfringens (assay: Antimicrobial activity against Clostridium perfringens assessed as percent resistant isolates after 48 hrs by agar dilution method).
Assay type: functional

`CO[C@@]1(NC(=O)C2SC(=C(C(N)=O)C(=O)O)S2)C(=O)N2C(C(=O)O)=C(CSc3nnnn3C)CS[C@@H]21` (some centres undefined) [CEFOTETAN] and `CO[C@@]1(NC(=O)Cc2cccs2)C(=O)N2C(C(=O)O)=C(COC(N)=O)CS[C@@H]21` [CEFOXITIN] are the same in Activity: 0% for the first, 0% for the second.

`O=C(N[C@H](CO)[C@H](O)c1ccc([N+](=O)[O-])cc1)C(Cl)Cl` [CHLORAMPHENICOL] and `Cc1ncc([N+](=O)[O-])n1CCO` [METRONIDAZOLE] are the same in Activity: 0% for the first, 0% for the second.

Compared with `CCC[C@@H]1C[C@@H](C(=O)N[C@@H]([C@H]2O[C@H](SC)[C@H](O)[C@@H](O)[C@H]2O)[C@H](C)Cl)N(C)C1` [CLINDAMYCIN], `C[C@@H](O)[C@H]1C(=O)N2C(C(=O)O)=C(S[C@@H]3CN[C@H](C(=O)N(C)C)C3)[C@H](C)[C@H]12` [MEROPENEM] is lower in Activity: 7% for the first, 0% for the second.

`C[C@@H](O)[C@H]1C(=O)N2C(C(=O)O)=C(SCCNC=N)C[C@H]12` [IMIPENEM ANHYDROUS] and `CCN1CCN(C(=O)N[C@@H](C(=O)N[C@@H]2C(=O)N3[C@@H]2SC(C)(C)[C@@H]3C(=O)O)c2ccccc2)C(=O)C1=O` [PIPERACILLIN] are the same in Activity: 0% for the first, 0% for the second.

Each compound was assayed on Clostridium perfringens (assay: Antimicrobial activity against Clostridium perfringens assessed as percent resistant isolates after 48 hrs by agar dilution method in presence of 4 ug/ml beta-lactamase inhibitor Tazobactam).
Assay type: functional
How it was run: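 CLSI agar dilution on recent Korean clinical anaerobe isolates. Inoculum 10^5 CFU per spot by replicator. Plates incubated in an anaerobic chamber at 37°C for 48 h. For piperacillin plus tazobactam, tazobactam was held constant at 4 μg/ml. Resistance and susceptibility rates derived from MICs.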

For `CCN1CCN(C(=O)N[C@@H](C(=O)N[C@@H]2C(=O)N3[C@@H]2SC(C)(C)[C@@H]3C(=O)O)c2ccccc2)C(=O)C1=O` [PIPERACILLIN], the Activity was 0%.
